According to ChEMBL document CHEMBL4602608, “Isoquinoline Kelch-like ECH-Associated Protein 1-Nuclear Factor (Erythroid-Derived 2)-like 2 (KEAP1-NRF2) Inhibitors with High Metabolic Stability” (J Med Chem, 2020):
pIC50: −log10 of the molar value.

Experiments:
Keap1/Nrf2 = Keap1/Nrf2 (Homo sapiens, UniProt Q14145); experiment: Inhibition of Keap1-Nrf2 Interaction (unknown origin) by fluorescence anisotropy; assay type: protein assay
[1] = Partition coefficient, logD between n-octanol and pH 7.4 buffer by HPLC analysis; assay type: physicochemical; settings: n-octanol/pH 7.4 buffer
[2] = Half life in human liver microsomes in presence of NADPH by LC-MS/MS analysis; assay type: ADME, Microsome
[3] = biological target: T1, Keap1/Nrf2 (Homo sapiens) (UniProt Q16236+Q14145); experiment: Inhibition of Keap1-Nrf2 Interaction in human HaCaT cells assessed as increase in Nrf2 protein level at 0.25 uM incubated for 16 hrs by Western blot analysis relative to control; assay type: cell-based
T1 sequence (Q14145 whole entry, looked up): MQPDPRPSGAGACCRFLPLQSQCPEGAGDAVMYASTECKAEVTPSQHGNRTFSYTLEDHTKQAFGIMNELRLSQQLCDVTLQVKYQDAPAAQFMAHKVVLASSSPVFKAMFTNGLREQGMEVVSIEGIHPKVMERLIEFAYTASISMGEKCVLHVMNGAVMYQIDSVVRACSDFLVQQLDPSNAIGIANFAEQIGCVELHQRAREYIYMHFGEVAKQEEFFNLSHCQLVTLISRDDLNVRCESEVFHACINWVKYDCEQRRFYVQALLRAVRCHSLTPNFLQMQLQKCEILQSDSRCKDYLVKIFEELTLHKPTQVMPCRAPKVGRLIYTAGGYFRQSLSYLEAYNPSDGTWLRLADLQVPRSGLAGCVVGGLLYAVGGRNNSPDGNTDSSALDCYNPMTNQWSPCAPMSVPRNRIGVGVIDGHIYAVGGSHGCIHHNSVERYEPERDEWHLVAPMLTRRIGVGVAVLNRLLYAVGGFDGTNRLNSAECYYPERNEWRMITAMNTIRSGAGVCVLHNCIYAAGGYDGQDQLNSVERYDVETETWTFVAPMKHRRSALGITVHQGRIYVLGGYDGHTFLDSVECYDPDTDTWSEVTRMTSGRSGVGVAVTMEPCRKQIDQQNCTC
T1 sequence (Q16236 whole entry, looked up): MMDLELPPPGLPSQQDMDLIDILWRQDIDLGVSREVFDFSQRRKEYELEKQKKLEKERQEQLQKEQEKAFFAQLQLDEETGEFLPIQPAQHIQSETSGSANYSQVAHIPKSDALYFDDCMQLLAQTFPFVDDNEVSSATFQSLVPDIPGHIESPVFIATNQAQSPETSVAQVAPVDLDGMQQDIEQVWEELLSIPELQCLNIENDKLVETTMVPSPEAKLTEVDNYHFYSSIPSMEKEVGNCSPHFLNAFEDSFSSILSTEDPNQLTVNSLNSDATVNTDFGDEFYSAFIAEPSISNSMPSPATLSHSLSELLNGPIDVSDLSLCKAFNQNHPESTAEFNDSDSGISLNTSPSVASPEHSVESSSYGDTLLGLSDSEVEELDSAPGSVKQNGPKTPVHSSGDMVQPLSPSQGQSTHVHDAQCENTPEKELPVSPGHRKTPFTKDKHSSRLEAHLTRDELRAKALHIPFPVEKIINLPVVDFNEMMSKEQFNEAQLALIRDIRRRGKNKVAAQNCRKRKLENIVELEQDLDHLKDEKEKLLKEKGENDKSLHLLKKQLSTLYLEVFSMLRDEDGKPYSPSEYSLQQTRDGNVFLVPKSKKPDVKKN
In short: (§1)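 HaCaT keratinocytes were grown in DMEM with 10% FBS and 1% antibiotics, then treated at 70–80% confluence in complete medium, with DMSO as vehicle. RIPA lysates (~40 μg protein) were run on 10% SDS-PAGE and immunoblotted for NRF2 and NQO1, with β-actin as loading control and chemiluminescent detection. Values are mean fold change versus DMSO from two biological replicates.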

[4] = biological target: T1, Keap1/Nrf2 (Homo sapiens); experiment: Inhibition of Keap1-Nrf2 Interaction in human HaCaT cells assessed as increase in NQO1 protein level at 0.25 uM incubated for 16 hrs by Western blot analysis relative to control; assay type: cell-based; in short: as §1

Chain of Keap1/Nrf2 (Q16236 whole entry): as the sequence (Q16236 whole entry, looked up) above
Chain of Keap1/Nrf2 (Q14145 whole entry): as the sequence (Q14145 whole entry, looked up) above

Row | Structure (SMILES) | pIC50 (Keap1/Nrf2) | logD [1] | t1/2 [2] [h] | fold change (FC) [3] | fold change (FC) [4]
1 | COc1ccc(S(=O)(=O)Nc2cnc(N(C(C)C(=O)O)S(=O)(=O)c3ccc(OC)cc3)c3ccccc23)cc1 (stereo not given) | 5.64 | -1.1 | – | – | –
2 | COc1ccc(S(=O)(=O)Nc2ncc(N(CC(=O)O)S(=O)(=O)c3ccc(OC)cc3)c3ccccc23)cc1 | 5.96 | -0.5 | – | – | –
3 | COc1ccc(S(=O)(=O)N(CC(F)(F)F)c2cnc(N(CC(=O)O)S(=O)(=O)c3ccc(OC)cc3)c3ccccc23)cc1 | – | 0.5 | 2.27 | – | –
4 | COc1ccc(S(=O)(=O)N(CC(=O)O)c2cnc(N(CC(=O)O)S(=O)(=O)c3ccc(F)cc3)c3ccccc23)cc1 | 6.55 | -1.9 | – | – | –
5 | O=C(O)CN(c1ncc(N(CC(F)(F)F)S(=O)(=O)c2ccc(F)cc2)c2ccccc12)S(=O)(=O)c1ccc(F)cc1 | 6.38 | 0.6 | > 3 | – | –
6 | COc1ccc(S(=O)(=O)N(CC(=O)O)c2ncc(N(CC(=O)O)S(=O)(=O)c3ccc(F)cc3)c3ccccc23)cc1 | 6.62 | -1.8 | – | – | –
7 | O=C(O)CN(c1cnc(N(CC(=O)O)S(=O)(=O)c2ccc(O)cc2)c2ccccc12)S(=O)(=O)c1ccc(O)cc1 | 6.46 | – | 0.05 | – | –
8 | O=C(O)CN(c1cnc(N(CC(=O)O)S(=O)(=O)c2ccc(F)cc2)c2ccccc12)S(=O)(=O)c1ccc(F)cc1 | 6.37 | – | – | – | –
9 | COc1ccc(S(=O)(=O)N(C)c2cnc(N(CC(=O)O)S(=O)(=O)c3ccc(OC)cc3)c3ccccc23)cc1 | 6.00 | 0 | 0.1 | – | –
10 | COC(=O)[C@]12CCC(C)(C)C[C@H]1[C@H]1C(=O)C=C3[C@@]4(C)C=C(C#N)C(=O)C(C)(C)[C@@H]4CC[C@@]3(C)[C@]1(C)CC2 | – | – | – | 3.34 | 1.43

More lines, in order of rising pIC50 (Keap1/Nrf2), values ahead:

Row | pIC50 (Keap1/Nrf2) | logD [1] | t1/2 [2] [h] | fold change (FC) [3] | fold change (FC) [4] | Structure (SMILES)
11 | 6.64 | – | 0.617 | – | – | COc1ccc(S(=O)(=O)Nc2cnc(N(CC(=O)O)S(=O)(=O)c3ccc(OC)cc3)c3ccccc23)cc1
12 | 6.68 | -0.1 | 0.967 | – | – | COc1ccc(S(=O)(=O)N(CCF)c2cnc(N(CC(=O)O)S(=O)(=O)c3ccc(OC)cc3)c3ccccc23)cc1
13 | 6.89 | 0.6 | > 3 | – | – | COc1ccc(S(=O)(=O)N(CC(F)(F)F)c2cnc(N(CC(=O)O)S(=O)(=O)c3ccc(F)cc3)c3ccccc23)cc1
14 | 6.92 | 0.5 | > 3 | – | – | COc1ccc(S(=O)(=O)N(CC(=O)O)c2ncc(N(CC(F)(F)F)S(=O)(=O)c3ccc(F)cc3)c3ccccc23)cc1
15 | 7.26 | 0.2 | 1.62 | – | – | COc1ccc(S(=O)(=O)N(CC(F)F)c2cnc(N(CC(=O)O)S(=O)(=O)c3ccc(OC)cc3)c3ccccc23)cc1
